In ChEMBL document CHEMBL2417449, “Discovery of the first inhibitors of bacterial enzyme D-aspartate ligase from Enterococcus faecium (Aslfm)” (Eur J Med Chem, 2013):
The source made the active and inactive calls. The calls are words filed in the database; no cut-off is given here.

Experiments:
Enterococcus faecium [1] = assay: Inhibition of purified Enterococcus faecium D359 His-tagged Aslfm assessed as residual activity preincubated at 100 uM for 2 mins prior to reaction initiation measured after 10 mins by UV/VIS spectrophotometry
Procedure, shortened: (§1)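 His-tagged Aslfm in 100 mM Tris-HCl pH 8.0, 50 mM MgCl2, 2 mM phosphoenolpyruvate, 0.16 mM NADH, 1 mM ATP, 1 mM D-Asp, 0.005% Triton X-114, with pyruvate kinase and lactate dehydrogenase. Compound in DMSO was preincubated 2 min at 37 °C, and the reaction was started with 0.3 mM UM5K. A340 was followed for 10 min. Duplicates; residual activity is relative to DMSO controls.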

Enterococcus faecium [2] = assay: Inhibition of purified Enterococcus faecium D359 His-tagged Aslfm assessed as residual activity preincubated at 250 uM for 2 mins prior to reaction initiation measured after 10 mins by UV/VIS spectrophotometry; procedure, shortened: as §1
Enterococcus faecium [3] = assay: Antimicrobial activity against Enterococcus faecium D344R after 18 hrs by macrodilution method
Enterococcus faecium [4] = assay: Antimicrobial activity against Enterococcus faecium E1636 after 18 hrs by broth microdilution method; type: functional; settings: E1636, 18 h
Enterococcus faecalis = assay: Antimicrobial activity against Enterococcus faecalis ATCC 29212 after 18 hrs by broth microdilution method; type: functional; settings: ATCC 29212, 18 h
[5] = Inhibition of purified Enterococcus faecium D359 His-tagged Aslfm preincubated for 2 mins prior to reaction initiation measured after 10 mins by UV/VIS spectrophotometry; procedure, shortened: as §1
Enterococcus faecium [6] = assay: Antimicrobial activity against Enterococcus faecium E1679 after 18 hrs by broth microdilution method; type: functional; settings: E1679, 18 h
Enterococcus faecium [7] = assay: Competitive inhibition of purified Enterococcus faecium D359 His-tagged Aslfm preincubated for 2 mins prior to reaction initiation measured after 10 mins by time course assay
Procedure, shortened: (§2)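 Coupled pyruvate kinase–lactate dehydrogenase assay at 37 °C monitored at 340 nm. Starting conditions: 100 µM ATP, 1 mM D-Asp, 300 µM UDP-MurNAc-pentapeptide, 2 mM phosphoenolpyruvate, 105 µM NADH, enzyme 0.75 or 1 µM, up to six inhibitor concentrations. Progress curves over 10–15 min were fitted to a […] mechanism, with enzyme constants fixed and inhibitor constants fitted. Ki was also measured at ATP 50 and 100 µM.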

Enterococcus faecium [8] = assay: Binding affinity to purified Enterococcus faecium D359 His-tagged Aslfm by isothermal titration calorimetry method
Procedure, shortened: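 The ligand (50 µM in buffer with 5% DMSO) was titrated into ~1 µM enzyme (5% DMSO) at 37 °C, 300 rpm, with 5–8 min intervals, to a final ratio of ~12:1. Data were corrected for ligand-into-buffer heats and fitted to a single-binding-site model.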

[9] = Binding affinity to purified Enterococcus faecium D359 His-tagged Aslfm by kinetic study; settings: in the assay text read “isothermal titration calorimetry” for “kinetic study”
Enterococcus faecium [10] = assay: Competitive inhibition of purified Enterococcus faecium D359 His-tagged Aslfm preincubated at 1 uM for 2 mins prior to reaction initiation measured after 10 mins by time course assay; procedure, shortened: as §2
Enterococcus faecium [11] = assay: Antimicrobial activity against Enterococcus faecium D344R at 160 ug after 18 hrs by disk diffusion method
Enterococcus faecium [12] = assay: Inhibition of purified Enterococcus faecium D359 His-tagged Aslfm assessed as residual activity preincubated at 50 uM for 2 mins prior to reaction initiation measured after 10 mins by UV/VIS spectrophotometry; procedure, shortened: as §1
Enterococcus faecium [13] = assay: Competitive inhibition of purified Enterococcus faecium D359 His-tagged Aslfm preincubated at 0.75 uM for 2 mins prior to reaction initiation measured after 10 mins by time course assay; procedure, shortened: as §2

`CN(C(=O)Cn1c(-c2nonc2N)nc2ccccc21)c1ccccc1` gave an Activity (Enterococcus faecium [1]) of 116%.

In the case of `Nc1nc(NCc2ccc3c(c2)OCO3)c2nc[nH]c2n1`, the Activity (Enterococcus faecium [1]) is reported as 84%.

With `Nc1nc(NCc2c(F)cccc2Cl)c2cn[nH]c2n1` the Activity (Enterococcus faecium [1]) was 84%.

For `Nc1nnc(P(=O)(c2ccccc2)c2ccccc2)s1`, the Activity (Enterococcus faecium [1]) was 95%.

For `CCCCN(CCCC)C(=O)c1cnc(N)o1`, the Activity (Enterococcus faecium [2]) was 94% and the MIC (Enterococcus faecium [3]) was greater than 200 µg/mL.

In the case of `Nc1nc(NCc2ccc(Cl)s2)c2cn[nH]c2n1`, the Activity (Enterococcus faecium [1]) is reported as 74%.

With `Nc1nc(NCc2ccc(F)cc2F)c2cn[nH]c2n1` the Activity (Enterococcus faecium [1]) was 93%.

Work on `O=C(c1cnc(O)cn1)N(Cc1cccs1)CC1CCCO1` (stereo unspecified) yielded an Activity (Enterococcus faecium [1]) of 93%.

For `Nc1nonc1-c1nc2ccccc2n1CC(=O)Nc1ccccc1`, the Activity (Enterococcus faecium [1]) was 89%.

In the case of `OC(c1ccccc1)(c1ccccc1)c1c[nH]cn1`, the Activity (Enterococcus faecium [1]) is reported as 100%.

`Nc1nc(NCc2ccc(Cl)cc2Cl)c2cn[nH]c2n1` gave an MIC (Enterococcus faecium [4]) greater than 64 µg/mL, an MIC (Enterococcus faecalis) greater than 64 µg/mL and a Ki [5] of 22 µM. The MIC (Enterococcus faecium [6]) was greater than 64 µg/mL, the Activity (Enterococcus faecium [1]) was 69% and the inhibition (Enterococcus faecium [7]) was “Active”.

Compound `Cc1ccc(F)c(CNc2nc(N)nc3[nH]ncc23)c1F` has an Activity (Enterococcus faecium [1]) of 79%.

Work on `Nc1ncc(C(=O)N(Cc2ccccn2)Cc2ccccn2)o1` yielded an Activity (Enterococcus faecium [2]) of 74% and an MIC (Enterococcus faecium [3]) greater than 200 µg/mL.

`Nc1nc(SCc2c(Cl)cccc2Cl)c2nc[nH]c2n1` showed a Kb (Enterococcus faecium [8]) of 2 ×10⁵ /M, an MIC (Enterococcus faecium [4]) greater than 64 µg/mL and a Ki [9] of 5 µM. The inhibition (Enterococcus faecium [10]) was “Active”, the MIC (Enterococcus faecalis) was greater than 64 µg/mL and the Ki [5] was 3.2 µM. For the same compound, the MIC (Enterococcus faecium [6]) was greater than 64 µg/mL and the Activity (Enterococcus faecium [1]) was 47%.

For `CC1(C)S[C@@H]2[C@H](NC(=O)[C@H](N)c3ccccc3)C(=O)N2[C@H]1C(=O)O`, the “growth inhibition (GI)” value (Enterococcus faecium [11]) was “inactive”.

Work on `Nc1ncc(-c2nnnn2-c2ccccc2)c(-c2ccccc2)n1` yielded an Activity (Enterococcus faecium [1]) of 92%.

With `Nc1nc(NCc2cccc(Cl)c2Cl)c2cn[nH]c2n1` the Activity (Enterococcus faecium [1]) was 86%.

`Nc1ncc(C(=O)Nc2nc3ccccc3[nH]2)o1` showed an Activity (Enterococcus faecium [2]) of 90% and an MIC (Enterococcus faecium [3]) greater than 200 µg/mL.

For `Nc1ncc(C(=O)NCc2ccc3[nH]ccc3c2)o1`, the Activity (Enterococcus faecium [2]) was 79% and the MIC (Enterococcus faecium [3]) was greater than 200 µg/mL.

Compound `COc1ccc(CNc2nc(N)nc3[nH]cnc23)c(OC)c1` has an Activity (Enterococcus faecium [1]) of 89%.

Work on `Cc1ccc(-n2nnnc2-c2cn[nH]c2-c2cccc(C)c2)cc1` yielded an Activity (Enterococcus faecium [1]) of 92%.

`Nc1nc(NCc2ccc(Cl)c(Cl)c2)c2nc[nH]c2n1` showed an Activity (Enterococcus faecium [1]) of 83%.

In the case of `Nc1nc(SCc2ccc(Cl)cc2Cl)c2nc[nH]c2n1`, the MIC (Enterococcus faecium [4]) is reported as greater than 64 µg/mL, the MIC (Enterococcus faecalis) is reported as greater than 64 µg/mL and the Ki [5] is reported as 35 µM. For the same compound, the MIC (Enterococcus faecium [6]) was greater than 64 µg/mL, the Activity (Enterococcus faecium [1]) was 71% and the inhibition (Enterococcus faecium [7]) was “Active”.

In the case of `Nc1nc(NCc2ccc(Cl)cc2Cl)c2nc[nH]c2n1`, the Activity (Enterococcus faecium [1]) is reported as 85%.

Compound `Nc1nc(NCc2c(F)cccc2F)c2cn[nH]c2n1` has an Activity (Enterococcus faecium [1]) of 88%.

`CCN(Cc1ccncc1)C(=O)c1cnc(N)o1` gave an Activity (Enterococcus faecium [2]) of 98% and an MIC (Enterococcus faecium [3]) greater than 200 µg/mL.

With `O=C(c1ccc(O)nc1)N(Cc1ccco1)Cc1cccs1` the Activity (Enterococcus faecium [1]) was 93%.

`CS(=O)(=O)Nc1nc(CC(=O)N(Cc2cccs2)Cc2cccs2)cs1` showed an Activity (Enterococcus faecium [1]) of 91%.

With `Cc1nc(N)sc1C(=O)N(Cc1ccccc1)Cc1ccccc1` the Activity (Enterococcus faecium [2]) was 82% and the MIC (Enterococcus faecium [3]) was greater than 200 µg/mL.

In the case of `Clc1cccc(Cl)c1CN(Cc1ccccc1)c1ncnc2[nH]cnc12`, the Activity (Enterococcus faecium [12]) is reported as 94%.

For `CCCCN(Cc1ccccc1)C(=O)c1cnc(N)o1`, the Activity (Enterococcus faecium [2]) was 75% and the MIC (Enterococcus faecium [3]) was greater than 200 µg/mL.

In the case of `Clc1ccc(CN(Cc2ccccc2)c2ncnc3[nH]cnc23)cc1`, the Activity (Enterococcus faecium [12]) is reported as 110%.

`Nc1ncc(C(=O)N(Cc2ccccc2)Cc2ccccc2)s1` showed an Activity (Enterococcus faecium [2]) of 80% and an MIC (Enterococcus faecium [3]) greater than 200 µg/mL.

`Nc1nc(NCc2cccnc2Cl)c2cn[nH]c2n1` showed an Activity (Enterococcus faecium [1]) of 87%.

For `c1ccc(CN(Cc2ccccc2)c2ncnc3[nH]cnc23)cc1`, the Activity (Enterococcus faecium [1]) was 83%.

In the case of `Nc1ncc(C(=O)N(Cc2cc(Br)cc(Br)c2)Cc2ccc3[nH]ccc3c2)o1`, the MIC (Enterococcus faecium [4]) is reported as greater than 64 µg/mL, the MIC (Enterococcus faecium [3]) is reported as greater than 200 µg/mL and the MIC (Enterococcus faecalis) is reported as greater than 64 µg/mL. The Ki [5] was 2.9 µM, the MIC (Enterococcus faecium [6]) was greater than 64 µg/mL and the Activity (Enterococcus faecium [1]) was 44%. The inhibition (Enterococcus faecium [7]) was “Active”.

`Nc1ncc(C(=O)N(Cc2ccccc2)Cc2ccccc2)o1` showed a Kb (Enterococcus faecium [8]) of 2 ×10⁵ /M, an MIC (Enterococcus faecium [4]) greater than 64 µg/mL and a Ki [9] of 5 µM. It also gave an Activity (Enterococcus faecium [2]) of 43%, an MIC (Enterococcus faecium [3]) greater than 200 µg/mL and an MIC (Enterococcus faecalis) greater than 64 µg/mL. The Ki [5] was 44 µM, the MIC (Enterococcus faecium [6]) was greater than 64 µg/mL and the inhibition (Enterococcus faecium [13]) was “Active”.
